Laboratory results as given in PMC4775349 (Chemical communications (Cambridge, England), 2016).

Target: T1, His6-Te2FT (Thermosynechococcus vestitus, UniProt Q8DK72)
T1 sequence (Q8DK72 1-293): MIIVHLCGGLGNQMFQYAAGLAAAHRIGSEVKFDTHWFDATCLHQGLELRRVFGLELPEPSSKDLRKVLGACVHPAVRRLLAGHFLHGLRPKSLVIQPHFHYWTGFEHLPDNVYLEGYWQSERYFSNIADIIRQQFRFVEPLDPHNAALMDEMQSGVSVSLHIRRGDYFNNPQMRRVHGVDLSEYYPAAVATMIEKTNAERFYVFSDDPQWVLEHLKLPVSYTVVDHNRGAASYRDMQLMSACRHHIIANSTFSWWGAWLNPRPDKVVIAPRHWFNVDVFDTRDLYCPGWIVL
Assay: HPLC-based fucosyltransferase kinetics
Type: biochemical
Details: α1–2-fucosyltransferase activity; acceptor; donor GDP-fucose
Method in brief: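 Enzyme is N-His6-tagged Te2FT from the pET15b vector, expressed in E. coli at 16 °C for 20 h with shaking at 120 rpm. It was purified on a Ni2+ column and quantified by bicinchoninic acid assay. Apparent kinetic parameters (kcat, KM, kcat/KM) were determined for α1–2-fucosyltransferase activity. The acceptor was Galβ1–3GlcNAcβ2AA and the donor was GDP-fucose.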

Galβ1–3GlcNAcβ2AA
Km: 790 ± 110 µM
